Calls of active or inactive are those of the source. No cut-off for these calls is given here.
Tests used:
[1] = target: T1, Quinolone resistance protein NorA (Staphylococcus aureus) (UniProt P0A0J7); experiment: Inhibition of wild type Staphylococcus aureus NCTC8325-4 NorA assessed as time taken to inhibit ethidium bromide efflux by measuring fluorescence at 100 uM relative to control
T1 sequence (whole entry): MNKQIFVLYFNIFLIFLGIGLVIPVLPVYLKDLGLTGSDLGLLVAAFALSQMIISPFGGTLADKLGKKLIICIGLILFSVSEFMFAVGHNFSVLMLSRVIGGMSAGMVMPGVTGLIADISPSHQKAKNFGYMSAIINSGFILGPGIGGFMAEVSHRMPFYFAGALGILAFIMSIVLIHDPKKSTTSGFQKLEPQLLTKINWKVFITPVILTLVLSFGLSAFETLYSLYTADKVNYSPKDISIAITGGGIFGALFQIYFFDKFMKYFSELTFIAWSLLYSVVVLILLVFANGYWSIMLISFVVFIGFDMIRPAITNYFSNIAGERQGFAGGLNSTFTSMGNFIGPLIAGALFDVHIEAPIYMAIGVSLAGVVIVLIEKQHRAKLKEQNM
Summary of the method: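 Cells grown in Mueller-Hinton broth to OD600 0.74, then loaded with ethidium bromide (25 μM) plus CCCP (100 μM) for 20 min at 20 °C with shaking. Diluted to OD600 0.40, pelleted and held on ice. Resuspended in fresh broth with 10% DMSO final and treatment at 100 μM final; CCCP is the control. Fluorescence (ex 530, em 600 nm) read every second for 300 s. Two-factor ANOVA versus vehicle at t = 300 s.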

Staphylococcus aureus [2] = experiment: Inhibition of Staphylococcus aureus K1758 NorA mutant assessed as inhibition of ethidium bromide efflux by measuring increase in fluorescence at 100 uM after 300 secs
Staphylococcus aureus [3] = experiment: Antimicrobial activity against NorA efflux pump overexpressing Staphylococcus aureus K2378; type: functional
Summary of the method: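 S. aureus K2378 (norA overexpressing); single colony grown to log phase in Mueller-Hinton broth, adjusted by OD600 to 1.0×10^5 CFU/mL final; broth microdilution per CLSI in broth with 2% DMSO; triplicate wells plus bacteria-free background wells; OD600 read after 20 hrs at 37 °C; MIC = concentration with no significant difference (ANOVA) from vehicle control.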

Staphylococcus aureus [4] = experiment: Antimicrobial activity against wild-type Staphylococcus aureus NCTC8325-4; type: functional
Summary of the method: (§1)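 Broth microdilution MIC per CLSI guidelines. Single-colony S. aureus inoculum grown to log phase in Mueller-Hinton broth, adjusted by OD600 to 1.0×10^5 CFU/mL final. Medium contains 2% DMSO (vehicle, negative control); reserpine is the positive control. Triplicate wells, with bacteria-free wells for background subtraction. OD600 read after 20 hrs at 37 °C.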

Staphylococcus aureus [5] = experiment: Antimicrobial activity against Staphylococcus aureus; type: functional; summary of the method: as §1

Compound	TIME [1]	inhibition (Staphylococcus aureus [2])	MIC (Staphylococcus aureus [3])	MIC (Staphylococcus aureus [4])	MIC (Staphylococcus aureus [5])
COc1c(C)c(O)c2c(=O)cc(-c3ccc(O)cc3)oc2c1C	0.0833 h	inactive			
COc1cc(O)c2c(=O)cc(-c3ccc(O)cc3)oc2c1C	0.0833 h	inactive			
N#CC(C#N)=NNc1cccc(Cl)c1	0.0833 h	inactive			
COc1cc2oc(-c3ccc(O)cc3)cc(=O)c2c(O)c1C [8-DEMETHYLSIDEROXYLIN]	0.0833 h	inactive	> 300 µg/mL		
COc1ccc2cc3[n+](cc2c1OC)CCc1cc2c(cc1-3)OCO2 [BERBERINE]			300 µg/mL	150 µg/mL	150 µg/mL

Reference: ChEMBL document CHEMBL1817627, “Synergy-directed fractionation of botanical medicines: a case study with goldenseal (Hydrastis canadensis)” (2011)
